Results gathered from unrelated publications.
Lines come from different studies, so protocols differ.
Cell line: HepG2
Observed: cell growth or viability

Compound	assay	conditions	measurement	value
COc1ccc(-c2cc(-c3ccc(C)cc3)nc3c2c(=O)n(C)c(=O)n3C)cc1OC	MTT	48 h	IC50	32.5 µM
O=C(Nc1ccccc1)Nc1ccc(Oc2nnc(-c3ccc(Cl)cc3)c3ccccc23)cc1	MTT	5 µM	cell death	94.9%
CN(C)c1cc(NC(=O)c2ccccn2)c(O)c2c1C[C@H]1C[C@H]3[C@H](N(C)C)C(O)=C(C(N)=O)C(=O)[C@@]3(O)C(O)=C1C2=O	ATP luminescence	72 h	IC50	187 µg/mL
COc1ccc(-c2cc(-c3cccc(Br)c3)c3c(=O)[nH]c(=O)[nH]c3n2)cc1	MTT	48 h	IC50	16.2 µM
C/C(=N\N=C1/NC(=O)/C(=C\c2ccc(F)cc2)S1)c1ccccn1	SRB	100 µg/mL, 48 h	inhibition	57.6%
CC(=O)c1nn(-c2ccc(C)cc2)/c(=N/N=C(\C)c2ccc(NC(=O)c3ccccc3)cc2)s1	MTT	0.156 µM	viability	28.5%
CC(=NNC(=O)c1ccncc1)c1ccc(Nc2nnc(-c3ccc(Cl)cc3)c3ccccc23)cc1	MTT	78 nM	cell death	3.16%
CCOC(=O)c1nn(-c2cccc(Cl)c2)/c(=N/N=C(\C)c2ccc(NC(=O)c3ccccc3)cc2)s1	MTT	0.312 µM	viability	3.54%
CC(=NNC(=O)COc1ccc2c(C)c(Cc3ccccc3)c(=O)oc2c1C)c1ccc(Br)cc1	MTT	25 µg/mL	viability	44.2%
CC(=NNC(=O)c1ccccc1O)c1ccc(Nc2nnc(-c3ccc(Cl)cc3)c3ccccc23)cc1	MTT	2.5 µM	cell death	62.1%
CC(=O)Nc1ccc(/C(C)=N/N=c2\sc(C(C)=O)nn2-c2ccc(C)cc2)cc1	MTT	1.25 µM	viability	99.8%
CN(C)c1cc(NC(=O)Cc2cscn2)c(O)c2c1C[C@H]1C[C@H]3[C@H](N(C)C)C(O)=C(C(N)=O)C(=O)[C@@]3(O)C(O)=C1C2=O	ATP luminescence	72 h	IC50	75.8 µg/mL
Cc1ccc(-c2cc(-c3ccc(Cl)cc3)c3c(=O)n(C)c(=O)n(C)c3n2)cc1	MTT	48 h	IC50	7.42 µM
CC(=NNC(=O)c1cccnc1)c1ccc(Nc2nnc(-c3ccc(Cl)cc3)c3ccccc23)cc1	MTT	1.25 µM	cell death	88.1%
COc1ccc(-c2cc(-c3ccc(Cl)cc3)c3c(=O)n(C)c(=O)n(C)c3n2)cc1	MTT	48 h	IC50	17.3 µM
CC(=O)Nc1ccc(Oc2nnc(-c3ccc(Cl)cc3)c3ccccc23)cc1	MTT	2.5 µM	cell death	93.5%
COc1ccc(-c2cc(-c3ccc(Br)cc3)c3c(=O)[nH]c(=O)[nH]c3n2)cc1	MTT	48 h	IC50	11.2 µM
O=C(C=Cc1ccccc1)Nc1ccc(Oc2nnc(-c3ccc(Cl)cc3)c3ccccc23)cc1	MTT	1.25 µM, 24 h	viability	37.4%
CCOC(=O)c1nn(-c2cccc(Cl)c2)/c(=N/N=C(\C)c2ccc(NC(=O)c3ccc(Cl)cc3)cc2)s1	MTT	0.625 µM	viability	2.86%
O=C(Nc1ccc(Oc2nnc(-c3ccc(Cl)cc3)c3ccccc23)cc1)c1ccccc1	MTT	10 µM, 24 h	viability	4.07%
CC(=O)c1nn(-c2ccccc2Cl)/c(=N/N=C(\C)c2ccc(NC(=O)c3ccccc3)cc2)s1	MTT	2.5 µM	viability	6.09%
